Laboratory results: ChEMBL document CHEMBL1126651, “Synthesis and biological evaluation of 1-[1-(2-benzo[b]thienyl)cyclohexyl]piperidine homologues at dopamine-uptake and phencyclidine- and sigma-binding sites” (J Med Chem, 1993)

Tests used:
[1] = molecular target: T1, Sodium-dependent dopamine transporter (Rattus norvegicus, UniProt P23977); experiment: Inhibition of [3H]cocaine binding to rat forebrain […]
How it was run: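 Rat forebrain membranes washed in 0.25 M sucrose/10 mM Na2HPO4 pH 7.4. […] Filtration with ice-cold saline wash, then scintillation counting. Six concentrations in triplicate, duplicate experiments on different preparations. IC50 taken as 50% inhibition of total binding.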

Glutamate NMDA receptor [2] = experiment: Ability to displace [3H]-TCP from rat brain homogenate; assay type: tissue-based
Rattus norvegicus [3] = species: Rattus norvegicus; experiment: (§1) Compound is evaluated for [3H]dopamine uptake inhibition in rat forebrain; assay type: functional
[4] = Ratio of IC50 of [3H]cocaine to that of dopamine; assay type: functional
[5] = molecular target: T1, Sodium-dependent dopamine transporter; experiment: Displacement of [3H]BTCP (1-[1-(2-benxo[b]thienyl)cyclohexyl]piperidine) from rat forebrain dopamine transporter
How it was run: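 Rat forebrain membranes (40000 g pellet) in 0.32 M sucrose/10 mM Tris·HCl pH 7.4. 0.4-0.6 nM [3H]BTCP incubated with test compound in 50 mM Na phosphate buffer, pH 7.4, for 90 min on ice. Nonspecific binding with 10 µM BTCP. Filtration, then scintillation counting. Six concentrations in triplicate, duplicate experiments on different preparations. IC50 taken as 50% inhibition of total binding.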

Glutamate NMDA receptor [6] = experiment: Binding affinity of compound at site labelled by [3H]TCP in guinea pig brain homogenates; assay type: tissue-based
Glutamate NMDA receptor [7] = experiment: Ability of compound to displace [3H]TCP from rat brain homogenates; assay type: tissue-based
Rattus norvegicus [8] = species: Rattus norvegicus; experiment: as §1

T1 sequence (P23977 whole entry): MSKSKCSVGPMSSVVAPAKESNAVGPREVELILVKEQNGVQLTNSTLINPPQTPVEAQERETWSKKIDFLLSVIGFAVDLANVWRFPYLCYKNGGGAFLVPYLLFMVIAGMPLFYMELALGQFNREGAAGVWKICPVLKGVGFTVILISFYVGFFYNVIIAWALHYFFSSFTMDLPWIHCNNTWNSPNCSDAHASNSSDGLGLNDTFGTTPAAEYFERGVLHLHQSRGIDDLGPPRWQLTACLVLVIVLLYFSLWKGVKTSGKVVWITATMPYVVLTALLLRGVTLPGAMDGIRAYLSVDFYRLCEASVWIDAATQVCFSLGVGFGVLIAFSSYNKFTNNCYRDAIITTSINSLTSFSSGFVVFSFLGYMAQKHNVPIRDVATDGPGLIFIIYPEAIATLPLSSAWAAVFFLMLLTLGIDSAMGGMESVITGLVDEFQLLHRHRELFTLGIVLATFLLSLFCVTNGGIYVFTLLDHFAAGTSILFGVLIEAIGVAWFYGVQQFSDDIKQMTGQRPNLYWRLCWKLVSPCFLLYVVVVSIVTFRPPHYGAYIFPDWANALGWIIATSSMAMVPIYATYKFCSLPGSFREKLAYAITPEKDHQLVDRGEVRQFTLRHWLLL

## c1ccc2sc(C3(N4CCCCC4)CCCCC3)cc2c1
[1]
  IC50: 41 nM
Glutamate NMDA receptor [2]
  Ki: > 10000 nM
Rattus norvegicus [3]
  IC50: 9 nM
[4]
  Ratio: 4.6
[5]
  IC50: 0.66 nM

## c1ccc2sc(C3(N4CCCCCC4)CCCCC3)cc2c1
[1]
  IC50: 36 nM
Rattus norvegicus [3]
  IC50: 43 nM
[4]
  Ratio: 0.84
Glutamate NMDA receptor [6]
  Ki: > 10000 nM
[5]
  IC50: 18 nM

## c1ccc2sc(C3(N4CCCCC4)CCCC3)cc2c1
[1]
  IC50: 76 nM
Rattus norvegicus [3]
  IC50: 24 nM
[4]
  Ratio: 3.2
Glutamate NMDA receptor [6]
  Ki: > 10000 nM
[5]
  IC50: 15 nM

## c1ccc2sc(C3(N4CCCC4)CCCCCC3)cc2c1
[1]
  IC50: 52 nM
Glutamate NMDA receptor [7]
  Ki: > 10000 nM
Rattus norvegicus [3]
  IC50: 27 nM
[4]
  Ratio: 1.9
[5]
  IC50: 13 nM

## NC1(c2cc3ccccc3s2)CCCC1
[1]
  IC50: 933 nM
Glutamate NMDA receptor [7]
  Ki: > 10000 nM
Rattus norvegicus [3]
  IC50: 148 nM
[4]
  Ratio: 6.3
[5]
  IC50: 630 nM

## NC1(c2cc3ccccc3s2)CCCCCC1
[1]
  IC50: 1340 nM
Glutamate NMDA receptor [7]
  Ki: > 10000 nM
Rattus norvegicus [3]
  IC50: 550 nM
[4]
  Ratio: 2.4
[5]
  IC50: 416 nM

## NC1(c2cc3ccccc3s2)CCCCC1
[1]
  IC50: 684 nM
Rattus norvegicus [3]
  IC50: 78 nM
[4]
  Ratio: 8.8
Glutamate NMDA receptor [6]
  Ki: > 10000 nM
[5]
  IC50: 123 nM

## c1ccc2sc(C3(N4CCCC4)CCCC3)cc2c1
[1]
  IC50: 26 nM
Rattus norvegicus [3]
  IC50: 19 nM
[4]
  Ratio: 1.4
Glutamate NMDA receptor [6]
  Ki: > 10000 nM
[5]
  IC50: 13 nM

## c1ccc2sc(C3(N4CCCCC4)CCCCCC3)cc2c1
[1]
  IC50: 111 nM
Glutamate NMDA receptor [7]
  Ki: > 10000 nM
Rattus norvegicus [3]
  IC50: 55 nM
[4]
  Ratio: 2
[5]
  IC50: 19 nM

## c1ccc2sc(C3(N4CCCCCC4)CCCCCC3)cc2c1
[1]
  IC50: 386 nM
Glutamate NMDA receptor [7]
  Ki: > 10000 nM
Rattus norvegicus [3]
  IC50: 252 nM
[4]
  Ratio: 1.5
[5]
  IC50: 67 nM

## c1ccc2sc(C3(N4CCCCCC4)CCCC3)cc2c1
[1]
  IC50: 62 nM
Rattus norvegicus [3]
  IC50: 132 nM
[4]
  Ratio: 0.47
Glutamate NMDA receptor [6]
  Ki: > 10000 nM
[5]
  IC50: 21 nM

## c1ccc2sc(C3(N4CCCC4)CCCCC3)cc2c1
[1]
  IC50: 12 nM
Rattus norvegicus [3]
  IC50: 11 nM
[4]
  Ratio: 1.1
Glutamate NMDA receptor [6]
  Ki: > 10000 nM
[5]
  IC50: 6.7 nM

## COC(=O)[C@H]1[C@@H](OC(=O)c2ccccc2)C[C@@H]2CC[C@H]1N2C [COCAINE]
Rattus norvegicus [8]
  IC50: 138 nM
